Measurements from ChEMBL document CHEMBL5058577, “EUbOPEN Chemogenomics Library 2 (Multiplex)” (2022).

System: HEK-293T
Experiment: Multiplex assay against HEK293T
Format: toxicity, cell-based
Conditions: human
Method in brief: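 Tubulin, mitochondrial-mass and membrane-permeability phenotypes are per cents of healthy-nucleus cells. Cells were gated by CellPathfinder machine learning into Hoechst high-intensity objects or normal cells, normal cells into healthy, pyknosed or fragmented nuclei, and pyknosed cells into mitotic or apoptotic. Before that, live cells stained at seeding with Hoechst33342, BioTracker Green Microtubule Cytoskeleton Dye, MitoTracker Red and Annexin V Alexa Fluor 680 were imaged on a CQ1 microscope at 37°C and 5% CO2 after compound addition.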

[1] = 12 h, 1 µM, compound concentration 1 uM, replicate 1
[2] = 12 h, 1 µM, compound concentration 1 uM, replicate 2
[3] = 12 h, 10 µM, compound concentration 10 uM, replicate 1
[4] = 12 h, 10 µM, compound concentration 10 uM, replicate 2
[5] = 24 h, 1 µM, compound concentration 1 uM, replicate 1
[6] = 24 h, 1 µM, compound concentration 1 uM, replicate 2
[7] = 24 h, 10 µM, compound concentration 10 uM, replicate 1
[8] = 24 h, 10 µM, compound concentration 10 uM, replicate 2
[9] = 48 h, 1 µM, compound concentration 1 uM, replicate 1
[10] = 48 h, 1 µM, compound concentration 1 uM, replicate 2
[11] = 48 h, 10 µM, compound concentration 10 uM, replicate 1
[12] = 48 h, 10 µM, compound concentration 10 uM, replicate 2

For `CC(=O)NCCc1c(Cc2ccccc2)[nH]c2ccccc12` [LUZINDOLE], the “Population Apoptotic (%)” value [1] was 38%, the “Population Fragmented Nuclei (%)” value [1] was 7% and the “Population Healthy Nuclei (%)” value [1] was 79%. For the same compound, the “Population Hoechst High Intensity Objects (%)” value [1] was 11%, the “Population Membrane Permeable-Phenotype (%)” value [1] was 0% and the “Population Mitochondria Different-Phenotype (%)” value [1] was 54%. For the same compound, the “Population Mitotic Cells (%)” value [1] was 61%, the “Population Normal (%)” value [1] was 88% and the “Population Pyknosed Nuclei (%)” value [1] was 12%. The “Population Tubulin-Different-Phenotype (%)” value [1] was 39%, the “Total Cell Count” value [1] was 412 and the “Population Apoptotic (%)” value [2] was 43%. For the same compound, the “Population Fragmented Nuclei (%)” value [2] was 5%, the “Population Healthy Nuclei (%)” value [2] was 80% and the “Population Hoechst High Intensity Objects (%)” value [2] was 8%. For the same compound, the “Population Mitochondria Different-Phenotype (%)” value [2] was 68%, the “Population Mitotic Cells (%)” value [2] was 56% and the “Population Normal (%)” value [2] was 91%. For the same compound, the “Population Pyknosed Nuclei (%)” value [2] was 13%, the “Population Tubulin-Different-Phenotype (%)” value [2] was 27% and the “Total Cell Count” value [2] was 304. For the same compound, the “Population Apoptotic (%)” value [3] was 37%, the “Population Fragmented Nuclei (%)” value [3] was 8% and the “Population Healthy Nuclei (%)” value [3] was 77%. For the same compound, the “Population Hoechst High Intensity Objects (%)” value [3] was 10%, the “Population Membrane Permeable-Phenotype (%)” value [3] was 0% and the “Population Mitochondria Different-Phenotype (%)” value [3] was 61%. The “Population Mitotic Cells (%)” value [3] was 62%, the “Population Normal (%)” value [3] was 89% and the “Population Pyknosed Nuclei (%)” value [3] was 14%. For the same compound, the “Population Tubulin-Different-Phenotype (%)” value [3] was 45%, the “Total Cell Count” value [3] was 379 and the “Population Apoptotic (%)” value [4] was 53%. The “Population Fragmented Nuclei (%)” value [4] was 5%, the “Population Healthy Nuclei (%)” value [4] was 80% and the “Population Hoechst High Intensity Objects (%)” value [4] was 9%. For the same compound, the “Population Mitochondria Different-Phenotype (%)” value [4] was 72%, the “Population Mitotic Cells (%)” value [4] was 46% and the “Population Normal (%)” value [4] was 90%. The “Population Tubulin-Different-Phenotype (%)” value [4] was 35%, the “Total Cell Count” value [4] was 315 and the “Population Apoptotic (%)” value [5] was 20%. The “Population Fragmented Nuclei (%)” value [5] was 12%, the “Population Healthy Nuclei (%)” value [5] was 75% and the “Population Hoechst High Intensity Objects (%)” value [5] was 7%. For the same compound, the “Population Membrane Permeable-Phenotype (%)” value [5] was 0%, the “Population Mitochondria Different-Phenotype (%)” value [5] was 33% and the “Population Mitotic Cells (%)” value [5] was 80%. The “Population Normal (%)” value [5] was 92%, the “Population Pyknosed Nuclei (%)” value [5] was 11% and the “Population Tubulin-Different-Phenotype (%)” value [5] was 26%. The “Total Cell Count” value [5] was 546, the “Population Apoptotic (%)” value [6] was 40% and the “Population Fragmented Nuclei (%)” value [6] was 7%. The “Population Healthy Nuclei (%)” value [6] was 82%, the “Population Hoechst High Intensity Objects (%)” value [6] was 8% and the “Population Mitochondria Different-Phenotype (%)” value [6] was 45%. For the same compound, the “Population Mitotic Cells (%)” value [6] was 60%, the “Population Normal (%)” value [6] was 91% and the “Population Pyknosed Nuclei (%)” value [6] was 10%. For the same compound, the “Population Tubulin-Different-Phenotype (%)” value [6] was 18%, the “Total Cell Count” value [6] was 379 and the “Population Apoptotic (%)” value [7] was 40%. For the same compound, the “Population Fragmented Nuclei (%)” value [7] was 9%, the “Population Healthy Nuclei (%)” value [7] was 81% and the “Population Hoechst High Intensity Objects (%)” value [7] was 10%. For the same compound, the “Population Membrane Permeable-Phenotype (%)” value [7] was 1%, the “Population Mitochondria Different-Phenotype (%)” value [7] was 40% and the “Population Mitotic Cells (%)” value [7] was 60%. For the same compound, the “Population Normal (%)” value [7] was 89%, the “Population Pyknosed Nuclei (%)” value [7] was 8% and the “Population Tubulin-Different-Phenotype (%)” value [7] was 32%. For the same compound, the “Total Cell Count” value [7] was 502, the “Population Apoptotic (%)” value [8] was 28% and the “Population Fragmented Nuclei (%)” value [8] was 11%. For the same compound, the “Population Healthy Nuclei (%)” value [8] was 77%, the “Population Hoechst High Intensity Objects (%)” value [8] was 11% and the “Population Membrane Permeable-Phenotype (%)” value [8] was 0%. The “Population Mitochondria Different-Phenotype (%)” value [8] was 58%, the “Population Mitotic Cells (%)” value [8] was 71% and the “Population Normal (%)” value [8] was 88%. The “Population Pyknosed Nuclei (%)” value [8] was 11%, the “Population Tubulin-Different-Phenotype (%)” value [8] was 24% and the “Total Cell Count” value [8] was 388. For the same compound, the “Population Apoptotic (%)” value [9] was 24%, the “Population Fragmented Nuclei (%)” value [9] was 16% and the “Population Healthy Nuclei (%)” value [9] was 78%. For the same compound, the “Population Hoechst High Intensity Objects (%)” value [9] was 3%, the “Population Membrane Permeable-Phenotype (%)” value [9] was 1% and the “Population Mitochondria Different-Phenotype (%)” value [9] was 16%. For the same compound, the “Population Mitotic Cells (%)” value [9] was 75%, the “Population Normal (%)” value [9] was 96% and the “Population Pyknosed Nuclei (%)” value [9] was 5%. For the same compound, the “Population Tubulin-Different-Phenotype (%)” value [9] was 12%, the “Total Cell Count” value [9] was 965 and the “Population Apoptotic (%)” value [10] was 46%. The “Population Fragmented Nuclei (%)” value [10] was 12%, the “Population Healthy Nuclei (%)” value [10] was 82% and the “Population Hoechst High Intensity Objects (%)” value [10] was 6%. For the same compound, the “Population Membrane Permeable-Phenotype (%)” value [10] was 0%, the “Population Mitochondria Different-Phenotype (%)” value [10] was 23% and the “Population Mitotic Cells (%)” value [10] was 53%. For the same compound, the “Population Normal (%)” value [10] was 93%, the “Population Tubulin-Different-Phenotype (%)” value [10] was 13% and the “Total Cell Count” value [10] was 522. The “Population Apoptotic (%)” value [11] was 27%, the “Population Fragmented Nuclei (%)” value [11] was 13% and the “Population Healthy Nuclei (%)” value [11] was 79%. For the same compound, the “Population Hoechst High Intensity Objects (%)” value [11] was 9%, the “Population Membrane Permeable-Phenotype (%)” value [11] was 0% and the “Population Mitochondria Different-Phenotype (%)” value [11] was 27%. For the same compound, the “Population Mitotic Cells (%)” value [11] was 72%, the “Population Normal (%)” value [11] was 90% and the “Population Pyknosed Nuclei (%)” value [11] was 7%. The “Population Tubulin-Different-Phenotype (%)” value [11] was 17%, the “Total Cell Count” value [11] was 742 and the “Population Apoptotic (%)” value [12] was 36%. For the same compound, the “Population Fragmented Nuclei (%)” value [12] was 11%, the “Population Healthy Nuclei (%)” value [12] was 82% and the “Population Hoechst High Intensity Objects (%)” value [12] was 6%. For the same compound, the “Population Mitochondria Different-Phenotype (%)” value [12] was 32%, the “Population Mitotic Cells (%)” value [12] was 63% and the “Population Normal (%)” value [12] was 93%. For the same compound, the “Population Pyknosed Nuclei (%)” value [12] was 5%, the “Population Tubulin-Different-Phenotype (%)” value [12] was 19% and the “Total Cell Count” value [12] was 573.
